The source of these data is ChEMBL document CHEMBL4351001, “2-Aminoimidazole-based antagonists of the 5-HT6 receptor - A new concept in aminergic GPCR ligand design” (Eur J Med Chem, 2019).

SMILES strings stand for the structures. A value given as a limit tells only on which side of the number the result lay.

The target in data set [1] is T1, 5-hydroxytryptamine receptor 6 (Homo sapiens, UniProt P50406). The data set can be described thus: Antagonist activity at human 5HT6 receptor expressed in HEK293 cells assessed as inhibition of 5-CT induced cAMP production measured after 30 mins by TR-FRET assay. In kind it is functional, cell-based. (Changes in cAMP serve as a functional read-out for many G protein-coupled receptors.)

Another data set concerns HepG2. The experiment in a line: Cytotoxicity against human HepG2 cells assessed as cell membrane damage measured after 24 hrs by Toxilight assay. In kind it is cell-based. To be noted: HepG2, 24 h. In a few lines:
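HepG2 cells seeded at 2x10^4 per well in DMEM with 10% FBS, grown 24 h (37°C, 5% CO2), then exposed 24 h to 1, 10, 50 and 100 μM compound. Viability read with PrestoBlue (fluorescence); membrane damage by ToxiLight (luminescence).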

In another data set the target is Cytochrome P450 2D6 (Homo sapiens, UniProt P10635). The experiment in a line: Inhibition of human recombinant CYP2D6 expressed in Escherichia coli at 6.4 uM using luciferin ME-EGE as substrate preincubated for 5 mins followed by NADPH addition measured after 45 mins by P450-Glo luminescence assay. In kind it is ADME. To be noted: recombinant enzyme, 0.75 h. Summed up: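 P450-Glo luminescent assays: enzyme, proluciferin and compound (final 0.01–25 μM) preincubated 5 min, reaction started with NADPH regeneration system; incubated at room temperature 30 min (CYP3A4) or 45 min (CYP2D6).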

Data set [2] is described as follows: Solubility of compound in water. The settings on record: water; read-out: solubility. In kind it is physicochemical.
For data set [3], the target named is T2, Alpha-1A adrenergic receptor (Rattus norvegicus) (UniProt P43140).
T2 sequence (whole entry): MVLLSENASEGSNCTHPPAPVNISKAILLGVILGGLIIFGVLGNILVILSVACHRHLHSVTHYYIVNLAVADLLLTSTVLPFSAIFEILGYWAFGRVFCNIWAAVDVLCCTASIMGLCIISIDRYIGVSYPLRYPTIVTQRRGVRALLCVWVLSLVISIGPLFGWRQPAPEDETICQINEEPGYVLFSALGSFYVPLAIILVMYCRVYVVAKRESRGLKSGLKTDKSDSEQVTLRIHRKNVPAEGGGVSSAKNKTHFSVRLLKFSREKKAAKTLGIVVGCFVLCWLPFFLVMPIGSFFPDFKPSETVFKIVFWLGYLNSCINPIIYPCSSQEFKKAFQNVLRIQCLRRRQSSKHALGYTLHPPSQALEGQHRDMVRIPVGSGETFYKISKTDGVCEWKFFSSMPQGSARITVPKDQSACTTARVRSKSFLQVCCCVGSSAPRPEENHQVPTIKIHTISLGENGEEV
The experiment in a line: Displacement of [3H] prazosin from rat alpha 1A adrenergic receptor at 10^-6 M measured after 60 mins by scintillation counter method relative to control. On the technique in general: Displacement assays read how much labelled ligand stays bound in the presence of the test substance.

Data set [4] addresses T3, 5-hydroxytryptamine receptor 2C (Homo sapiens) (UniProt P28335).
T3 sequence (whole entry): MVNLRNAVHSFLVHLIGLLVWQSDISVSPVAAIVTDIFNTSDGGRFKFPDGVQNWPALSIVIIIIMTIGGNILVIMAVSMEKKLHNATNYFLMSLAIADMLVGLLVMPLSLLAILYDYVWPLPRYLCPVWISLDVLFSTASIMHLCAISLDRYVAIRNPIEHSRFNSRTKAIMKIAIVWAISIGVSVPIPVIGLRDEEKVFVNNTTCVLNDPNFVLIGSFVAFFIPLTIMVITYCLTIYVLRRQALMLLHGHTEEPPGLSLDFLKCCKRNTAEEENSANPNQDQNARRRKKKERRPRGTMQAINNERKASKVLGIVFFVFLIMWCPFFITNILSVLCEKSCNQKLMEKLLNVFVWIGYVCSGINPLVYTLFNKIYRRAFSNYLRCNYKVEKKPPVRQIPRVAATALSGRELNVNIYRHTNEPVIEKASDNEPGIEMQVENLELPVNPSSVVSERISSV
The data set can be described thus: Agonist activity at human 5HT2C serotonin receptor at 10^-5 M relative to control.

Data set [5] concerns the target T1, 5-hydroxytryptamine receptor 6. The data set can be described thus: Displacement of [3H]LSD from human 5HT6 receptor expressed in HEK293 cells measured after 1 hr by liquid scintillation counter method. In kind it is cell-based.
In data set [6] the target is T3, 5-hydroxytryptamine receptor 2C (Homo sapiens). The experiment in a line: Antagonist activity at human 5HT2C serotonin receptor at 10^-5 M relative to control. Also on record: scale not given: the % may be the effect or the level left.
In the next data set the target is D(2) dopamine receptor (Homo sapiens, UniProt P14416). The experiment in a line: Displacement of [3H]-methylspiperone from human D2 long receptor expressed in HEK293 cells measured after 1 hr by liquid scintillation counter method. In kind it is cell-based. Summed up: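 HEK293 membranes stably expressing human D2L receptor, incubated 1 h at 37°C, then filtered and retained radioactivity counted; (+)-butaclamol 1 μM defines nonspecific binding. Tested in triplicate at 7–8 concentrations (10⁻¹¹–10⁻⁴ M); Ki via Cheng-Prusoff, averaged over at least two independent experiments.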

The target of data set [7] is T4, 5-hydroxytryptamine receptor 1A (Homo sapiens, UniProt P08908).
T4 sequence (P08908 whole entry): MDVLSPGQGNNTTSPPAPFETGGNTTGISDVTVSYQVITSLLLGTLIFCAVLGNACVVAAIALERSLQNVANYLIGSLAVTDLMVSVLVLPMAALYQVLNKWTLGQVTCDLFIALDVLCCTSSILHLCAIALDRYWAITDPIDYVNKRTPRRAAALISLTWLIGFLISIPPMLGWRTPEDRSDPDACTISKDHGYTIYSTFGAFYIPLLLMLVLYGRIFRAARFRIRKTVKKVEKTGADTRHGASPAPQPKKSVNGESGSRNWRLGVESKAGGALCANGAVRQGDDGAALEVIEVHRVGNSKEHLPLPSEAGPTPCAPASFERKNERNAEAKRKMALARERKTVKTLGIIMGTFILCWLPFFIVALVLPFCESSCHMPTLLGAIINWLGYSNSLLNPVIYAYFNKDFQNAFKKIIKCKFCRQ
The data set can be described thus: Displacement of [3H]-8-OH-DPAT from human 5HT1A receptor expressed in HEK293 cells incubated for 1 hr by liquid scintillation counter method. To be noted: read-out: Ki. In kind it is cell-based. Summed up: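 HEK293 cells stably expressing human 5-HT1AR; membranes in 50 mM Tris–HCl, 0.1 mM EDTA, 4 mM MgCl2, 10 μM pargyline, 0.1% ascorbate; incubated 1 h at room temperature, then filtered. Nonspecific binding defined with 10 μM 5-HT.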

Data set [8] is described as follows: Mutagenicity in Salmonella typhimurium TA100 at up to 10 uM measured after 90 mins by Ames test. In kind it is toxicity. To be noted: salmonella enterica subsp. enterica serovar typhimurium. In a few lines:
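Ames microplate fluctuation with S. typhimurium TA100; bacteria exposed to 1 and 10 μM compound 90 min at 37°C in limited-histidine medium, then distributed into histidine-free indicator medium, 72 h at 37°C. Revertant growth scored by colour change (absorbance 420 nm); NQNO 0.5 μM positive control; alert at ≥2.0-fold over baseline and binomial B ≥0.99.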
Background: In the Ames test, an excess of revertant colonies over the control signals mutagenicity.

Data set [9] concerns the target Histamine H1 receptor (Homo sapiens) (UniProt P35367). The experiment in a line: Antagonist activity at human recombinant H1 histamine receptor at 10^-5 M relative to control. The arrangement: scale not given: the % may be the effect or the level left.
Data set [10] has the same target. The data set can be described thus: Agonist activity at human recombinant H1 histamine receptor at 10^-5 M relative to control.

T1 sequence (P50406 whole entry): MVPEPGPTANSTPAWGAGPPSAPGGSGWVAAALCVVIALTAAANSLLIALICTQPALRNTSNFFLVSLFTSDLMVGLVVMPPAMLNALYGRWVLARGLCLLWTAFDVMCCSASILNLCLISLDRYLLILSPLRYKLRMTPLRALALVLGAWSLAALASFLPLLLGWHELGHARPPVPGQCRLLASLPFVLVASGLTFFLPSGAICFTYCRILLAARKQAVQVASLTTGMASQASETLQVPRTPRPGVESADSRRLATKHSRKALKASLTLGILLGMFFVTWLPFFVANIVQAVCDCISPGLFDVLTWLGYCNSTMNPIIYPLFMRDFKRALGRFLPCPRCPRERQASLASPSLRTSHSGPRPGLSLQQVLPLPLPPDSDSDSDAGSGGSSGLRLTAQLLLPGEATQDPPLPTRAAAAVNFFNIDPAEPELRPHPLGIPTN
Chain of Histamine H1 receptor (Homo sapiens) (P35367 whole entry): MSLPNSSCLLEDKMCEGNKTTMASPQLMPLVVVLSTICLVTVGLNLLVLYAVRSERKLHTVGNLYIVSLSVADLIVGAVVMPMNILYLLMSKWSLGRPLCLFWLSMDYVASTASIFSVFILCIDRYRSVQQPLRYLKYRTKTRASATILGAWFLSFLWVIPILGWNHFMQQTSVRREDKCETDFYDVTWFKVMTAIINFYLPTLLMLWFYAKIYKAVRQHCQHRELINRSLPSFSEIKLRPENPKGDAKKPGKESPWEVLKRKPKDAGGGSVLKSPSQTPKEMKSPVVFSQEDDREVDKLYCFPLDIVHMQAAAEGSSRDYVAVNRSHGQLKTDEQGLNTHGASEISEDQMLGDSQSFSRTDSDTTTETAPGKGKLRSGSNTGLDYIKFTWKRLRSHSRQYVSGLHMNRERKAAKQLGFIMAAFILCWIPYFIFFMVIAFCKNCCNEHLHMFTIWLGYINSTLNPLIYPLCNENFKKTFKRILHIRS
Chain of Cytochrome P450 2D6 (P10635 whole entry): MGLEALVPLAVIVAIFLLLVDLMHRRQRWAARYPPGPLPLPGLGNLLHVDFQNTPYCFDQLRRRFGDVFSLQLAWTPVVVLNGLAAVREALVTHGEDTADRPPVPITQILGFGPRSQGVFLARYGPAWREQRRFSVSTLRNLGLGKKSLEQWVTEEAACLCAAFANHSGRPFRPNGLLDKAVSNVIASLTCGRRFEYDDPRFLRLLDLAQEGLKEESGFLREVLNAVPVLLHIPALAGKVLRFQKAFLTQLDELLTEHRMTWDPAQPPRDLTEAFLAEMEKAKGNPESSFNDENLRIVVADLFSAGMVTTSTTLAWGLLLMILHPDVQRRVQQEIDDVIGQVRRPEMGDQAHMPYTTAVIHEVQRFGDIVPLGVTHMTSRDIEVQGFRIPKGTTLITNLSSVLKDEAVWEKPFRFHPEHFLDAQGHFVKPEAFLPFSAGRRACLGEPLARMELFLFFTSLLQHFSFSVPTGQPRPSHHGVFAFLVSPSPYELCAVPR
Chain of D(2) dopamine receptor (P14416 whole entry): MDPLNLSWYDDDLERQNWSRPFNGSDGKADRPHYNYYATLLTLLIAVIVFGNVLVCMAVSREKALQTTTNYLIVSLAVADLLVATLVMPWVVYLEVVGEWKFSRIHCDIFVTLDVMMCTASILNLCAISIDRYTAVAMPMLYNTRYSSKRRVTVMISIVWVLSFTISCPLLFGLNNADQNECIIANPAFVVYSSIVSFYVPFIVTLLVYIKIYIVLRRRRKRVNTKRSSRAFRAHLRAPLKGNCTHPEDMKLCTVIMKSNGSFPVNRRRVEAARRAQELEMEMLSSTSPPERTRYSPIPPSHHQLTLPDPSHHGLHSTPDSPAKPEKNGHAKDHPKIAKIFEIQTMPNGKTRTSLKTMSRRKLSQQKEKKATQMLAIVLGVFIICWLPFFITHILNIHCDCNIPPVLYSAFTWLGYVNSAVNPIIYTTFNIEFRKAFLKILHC

Usually Kb stands for the affinity of an antagonist, worked out from how it opposes an agonist. One may read the IC50 as the concentration needed to halve the response being measured. A word on the solubility: it is how much of the substance goes into solution per volume. One may read the inhibition as the change of the read-out against control, counted positive when it falls. The term Ki denotes a dissociation constant, usually derived from enzyme kinetics or from competition with a known ligand. Consider `Cc1nc(N)[nH]c1-c1cn(S(=O)(=O)c2cccc3ccccc23)c2ccccc12.Cl`, for which the antagonist dissociation constant (Kb) in data set [1] was 4.8 nM. Besides, in the data set with HepG2, the IC50 amounted to 18400 nM. The “inhibition (INH)” value on Cytochrome P450 2D6 is reported as “Active”. For the same compound, in data set [2], the solubility is 1000 to 10000 µg/mL. The inhibition in [3] worked out at 10.7%. Further, the Activity was 21.3% in data set [4]; 50.3% in data set [6]; “Non-Toxic” in [8]; 25.7% in [9]; -1.3% in [10]. Also, the Ki is 8 nM in data set [5], 1170 nM at D(2) dopamine receptor and more than 10000 nM in [7].
